Assay outcomes as filed in PubChem BioAssay.
Hits are enriched below; roughly 2.1% of the tested compounds scored in any of these assays.
SF1 activator = activators of human nuclear receptor SF-1. CHO-K1 Gal4-SF-1 LBD luciferase reporter; % increase over DMSO SF-1-specific signal. AID 522. activation, % at 10 µM. actives 1.9% (n = 65,000);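 active means activation above the mean activation of all tested compounds plus 3 SD, cut at about 50% in these data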
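Assay system – CHO-K1 cells with Gal4–hSF-1 LBD chimera plus Gal4-driven luciferase · Quantity – 4,000 cells per well · Times – compound added 1 h post-seeding, 20 h exposure at 37 °C, 5% CO2 · Measured by – luciferase light emission · Benchmarks – DMSO and mock-transfected background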
TNAP act DEA = activators of human TNAP at intermediate phosphate acceptor. P05186. purified TNAP, CDP-star luminescence, 100 mM DEA, 30 min; active compounds read high; scale: 0 levamisole-inhibited, 1 vehicle-only enzyme. activation factor at 20 µM. 64,000 tested, under 10 active. AID 813;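 active means activation factor of at least 2 at 20 µM, relative to controls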
Target sequence (P05186 whole entry, looked up): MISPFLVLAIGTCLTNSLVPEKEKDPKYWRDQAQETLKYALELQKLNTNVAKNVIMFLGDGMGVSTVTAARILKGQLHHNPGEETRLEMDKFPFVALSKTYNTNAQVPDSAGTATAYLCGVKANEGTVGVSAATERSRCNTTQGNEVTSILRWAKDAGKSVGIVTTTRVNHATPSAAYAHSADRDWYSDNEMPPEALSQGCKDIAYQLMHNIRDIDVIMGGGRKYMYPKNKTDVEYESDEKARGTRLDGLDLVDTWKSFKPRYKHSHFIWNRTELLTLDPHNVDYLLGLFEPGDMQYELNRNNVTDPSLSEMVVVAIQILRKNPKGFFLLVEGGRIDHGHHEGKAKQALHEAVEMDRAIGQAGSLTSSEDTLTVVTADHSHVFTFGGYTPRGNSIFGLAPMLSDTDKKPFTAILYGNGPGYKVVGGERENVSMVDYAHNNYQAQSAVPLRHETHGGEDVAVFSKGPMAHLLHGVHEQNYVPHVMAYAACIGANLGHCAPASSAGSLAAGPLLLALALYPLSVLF
MT1-MMP txn act = MT1-MMP promoter transcription activation | HT1080 MT1-MMP promoter luciferase reporter, luminescence, overnight; active compounds read high | activation factor at 10 µM | actives 0.16% (n = 86,000) | AID 750;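 active means activation factor of at least 2 for MT1-MMP transcription at 10 µM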
RORa activator = activates the human nuclear receptor RORA; P35398; CHO-K1 Gal4-RORA LBD luciferase reporter, luminescence; percent increase over mock-subtracted basal signal; activation, % at 10 µM; actives 1.5% (n = 65,000);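 active means activation above the mean of all tested compounds plus 3 SD, cut at about 49% in these data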;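 further: 0% = DMSO-treated RORA cells and 100% = added signal equal to DMSO minus mock-transfected cells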
Mac1 fbg enh = CD11b/CD18-fibrinogen binding enhancement; P05107+P11215; K562 CD11b/CD18 adhesion to fibrinogen, ATPlite luminescence; activation, % at 10 µM; actives 0.07% (n = 93,000); AID 1499;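 active means 10 µM primary screen giving 50% or more activity, confirmed by 40% or more on retest at that dose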
CD11b adhes inh = CD11b/CD18-fibrinogen binding inhibition; inhibition, % at 10 µM; P05107+P11215; K562 CD11b/CD18 adhesion to fibrinogen, ATPlite luminescence; Mn2+ added to activate the integrin; actives 0.54% (n = 93,000); AID 1497;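 active means primary inhibition of 50% or more at 10 µM, then 40% or more on retest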
Active calls of the source: *; · = no result given.

SMILES	SF1 activator	TNAP act DEA	MT1-MMP txn act	RORa activator	Mac1 fbg enh	CD11b adhes inh
O=C(CSc1nnc(-c2ccccc2Cl)o1)N1CCCCC1	19.5	1	1.7	65.2*	-2.1	13.8
O=C(Nc1cccc(-c2cnc3ccccc3n2)c1)c1ccco1	55.1*	0.9	1	60.7*	13.8	-1.8
COC(=O)CSc1nc2cc(C)ccc2cc1C#N	100.0*	0.9	2*	17.0	2.1	-9.9
CC(=O)N1CCc2c(sc(NC(=O)c3ccc4c(c3)OCCO4)c2C#N)C1	77.4*	0.9	1.1	49.0*	5.7	-61.8
O=C(COc1ccc(Br)cc1)Nc1ccncc1	·	·	1.1	·	-2.9	34.1
Cc1cc(/C=C(\C#N)C(=O)NCc2cccs2)c(C)n1-c1ccccc1F	·	·	1.3	·	-4.4	3.6
C/C(=C\C(=O)c1ccc(Br)cc1)NCc1ccccc1	·	·	1.2	·	-0.4	-14.7
Cn1c(CN2CCN(C(=O)c3ccc(F)cc3)CC2)nc2cc([N+](=O)[O-])ccc21	·	·	·	·	1.3	23.8
COc1ccc(CCNC(=O)COc2ccc(S(=O)(=O)NC3CCCCC3)cc2Cl)cc1	·	·	·	·	3.6	9.1
Fc1cccc(Cl)c1Cn1nnc(-c2ccc3c(c2)OCO3)n1	70.5*	0.9	1.2	56.0*	3.1	7.0
O=C(CSc1nnc(-c2ccc3c(c2)OCCO3)o1)N1CCCC1	49.8*	0.8	1	42.0	-2.3	3.8
Cc1cc(Cl)c(S(=O)(=O)N2CCN(c3ccc(F)cc3)CC2)cc1OCC(=O)NC1CCCCC1	·	·	1.2	·	-6.4	94.2*
Cc1nn(-c2ccccc2)c2nc3c(cc12)C(=O)CCC3	·	·	·	·	-0.1	1.5
CCS(=O)(=O)N1CCC(C(=O)NCc2cc(OC)ccc2OC)CC1	·	·	1.2	·	-1.6	7.8
Cc1ccc(-c2nc(-c3ccccc3)no2)cc1	·	·	·	·	-3.6	33.5
COc1ccc(-n2c(C)nc3c(cnn3-c3ccc(C)c(C)c3)c2=O)cc1	40.0	1	1.1	64.8*	-1.7	3.1
CCOC(=O)c1c(C)[nH]c(C(=O)COC(=O)CCC2CCCC2)c1C	·	·	·	·	23.5	-3.0
COc1ccc(-c2nnc(SCC(=O)N3CCOCC3)o2)cc1OC	-1.3	0.8	1.1	8.8	1.2	2.3
COc1ccc(CCN(Cc2cc3cc(C)c(C)cc3nc2Cl)C(=O)C2CC2)cc1	·	·	·	·	-1.6	6.6
O=C(Nc1nc2ccccc2n1CCN1CCCCC1)c1ccc(Cl)cc1	·	·	1.1	·	-3.4	-1.0
CC(C)(C)c1csc(NC(=O)c2ccc(Cl)s2)n1	52.8*	·	1.4	53.5*	-2.0	51.1
COC(=O)[C@@H]1C[C@H]1[C@@H](NC(C)=O)c1ccccc1	·	·	1.8	·	·	·
COc1ccc(N=CC2=C(O)CC(C)(C)CC2=O)cc1	87.2*	0.9	1.3	45.1	-1.8	-21.6
Cc1ccc(C)c(S(=O)(=O)C(C#N)c2nc3ccccc3nc2N2CCOCC2)c1 (centres undefined)	-4.5	0.8	1	-4.4	-9.9	95.0*
COc1ccc(-c2noc(-c3ccc(Cl)cc3)n2)cc1	28.3	0.9	1.2	48.7*	-2.0	-6.8
SMILES	SF1 activator	TNAP act DEA	MT1-MMP txn act	RORa activator	Mac1 fbg enh	CD11b adhes inh
CCN=c1scc(C)n1/N=C/c1ccsc1	70.5*	1	1.5	69.0*	-1.7	-1.1
CC(/C=C/c1cccs1)=C\C(=O)O	·	·	1	·	·	·
Cc1ccc2nc(-c3cccc(NC(=O)c4ccc5c(c4)OCCO5)c3)oc2c1	55.2*	0.9	1.4	41.6	0.2	7.2
CCN(CC)c1ccc2cc(C(C)=O)c(=O)oc2c1	·	·	1.5	·	-0.8	3.2
O=C(Oc1ccc(-c2ccccc2)cc1)N1CCCCC1	71.7*	1	1.2	85.9*	-4.0	-0.9
COC(=O)C1C(=O)c2c([nH]c(C(=O)OC3CCCCCC3)c2C)CC1C (centres undefined)	38.4	0.9	1.3	73.9*	3.6	-1.7
CCN(CC)CCN1C(=O)C(=O)/C(=C(/O)c2cnn(-c3ccccc3)c2C)C1c1ccc(C)o1 (centres undefined)	·	·	1.5	·	-2.2	-14.7
CC1CCN(Cc2nc(-c3ccccc3)no2)CC1	51.2*	0.9	1.5	19.1	·	·
